Screens (PubChem)
KCNK3 inh – human KCNK3 channel inhibition, primary screen. O14649. CHO-KCNK3 thallium flux, FluxOR fluorescence; hits give low values. B-score at 10 µM. actives 0.84% (n = 340,000);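 active = B-score under library mean minus 4 SD, starting fluorescence ratio at most library mean plus 5 SD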;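 note: more negative B-score means stronger inhibition of thallium flux through KCNK3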
KCNK9 block – blocks the human KCNK9 two-pore domain potassium channel. Q9NPC2. HEK293 KCNK9, FluxOR thallium flux fluorescence; hits give low values. B-score at 10 µM. actives 1.2% (n = 310,000);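 active = ratio B-score over 3 SD below the library mean, with starting fluorescence within 5 SD of its mean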;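 note: negative B-score means less thallium flux so channel inhibition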
Kir21 inh – blocks the mouse Kir2.1 inward-rectifier potassium channel. P35561. HEK293-Kir2.1, FluxOR thallium flux fluorescence; hits give low values. B-score at 10 µM. actives 0.85% (n = 310,000). AID 1672;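 active = fluorescence ratio B-score at or below minus 3 SD of library scores, with starting-brightness B-score within 2 SD, cut at about -4.2 in these data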;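 note: channel flux triggered by added potassium and thallium sulfate stimulus; B-score of peak minus minimum fluorescence over baseline after thallium stimulus; more negative B-score means stronger Kir2.1 block with less thallium influx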
KCNQ1 pot – potentiates or activates the human KCNQ1 potassium channel | actives 0.35% (n = 310,000) | B-score at 10 µM | CHO-K1 KCNQ1, thallium flux FluxOR fluorescence; hits give high values | P51787;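 active = fluorescence ratio B-score, a plate-corrected score, at least three library SD, with initial intensity B-score within 5 SD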
Target sequence (P51787 whole entry, looked up): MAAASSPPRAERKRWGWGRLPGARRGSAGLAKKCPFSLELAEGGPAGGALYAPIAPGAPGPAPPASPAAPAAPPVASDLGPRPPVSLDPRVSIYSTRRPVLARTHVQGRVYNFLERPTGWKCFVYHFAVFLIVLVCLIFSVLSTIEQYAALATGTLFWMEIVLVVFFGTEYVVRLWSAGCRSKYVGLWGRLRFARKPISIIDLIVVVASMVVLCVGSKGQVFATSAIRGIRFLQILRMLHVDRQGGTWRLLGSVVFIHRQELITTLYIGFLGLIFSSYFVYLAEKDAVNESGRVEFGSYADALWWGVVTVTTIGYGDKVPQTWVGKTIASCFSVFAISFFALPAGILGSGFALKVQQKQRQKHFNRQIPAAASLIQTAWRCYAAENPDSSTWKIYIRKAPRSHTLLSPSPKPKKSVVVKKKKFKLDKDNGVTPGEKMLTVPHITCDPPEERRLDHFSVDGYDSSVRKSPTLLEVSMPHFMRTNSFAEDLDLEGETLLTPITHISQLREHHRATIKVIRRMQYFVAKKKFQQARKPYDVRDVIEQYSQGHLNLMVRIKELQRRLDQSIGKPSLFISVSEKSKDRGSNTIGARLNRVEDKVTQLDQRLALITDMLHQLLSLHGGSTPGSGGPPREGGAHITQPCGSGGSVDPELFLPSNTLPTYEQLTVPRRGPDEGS
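Test system: CHO-K1 cells stably expressing KCNQ1 / Medium: assay buffer / Also added: depolarizing K+/Tl+ stimulus, K2SO4 and Tl2SO4 each 12.5 mM in 5x stock / Incubation: 90 min dye loading and 20 min compound exposure, both at room temperature / Signal: thallium influx via FluxOR fluorescence, kinetic imaging / Evaluation: B score of baseline-normalized fluorescence ratio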
KCNQ1 block – human KCNQ1 channel inhibition | AID 2642 | B-score at 10 µM | CHO-K1 KCNQ1, FluxOR thallium flux fluorescence; hits give high values | actives 1.3% (n = 310,000) | P51787;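 active = compounds whose thallium flux B-score, printed positive for inhibition, exceeds three library SD while starting fluorescence stays within three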;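 note: channel opened by potassium depolarization with thallium stimulus after 20 min compound exposure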
hERG rescue – hERG (human) protection from proarrhythmic block; Q12809; actives 0.51% (n = 310,000); CHO-hERG, FluxOR thallium flux, dofetilide IC70 present; activation (rescue from dofetilide block), less the hit threshold, % at 10 µM;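 active = activation above the mean of controls blocked by dofetilide plus 5 SD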;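 note: thallium influx through hERG after potassium depolarization seen as dye fluorescence rise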
KCNK9 inh conf – confirmation of human KCNK9 potassium channel inhibitors; AID 492992; shares compounds with KCNK9 block; inhibition, % at 10 µM; actives 43% (n = 4,900); HEK293 KCNK9 cells, FluxOR thallium flux fluorescence;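 active = thallium signal inhibited by more than 5 SD of the compound-free buffer control wells, on both duplicate plates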;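 note: 0% = assay buffer control wells without compound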
Kir2-1 spec – tests whether KCNK9 modulators also affect mouse Kir2.1; shares compounds with KCNK9 block; Kir2.1 cells, FluxOR thallium flux fluorescence; inhibition, % at 10 µM; actives 4% (n = 4,900); AID 492993;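 active = thallium signal drop more than 5 SD beyond the mean of the no-compound control wells, seen in both duplicate plates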;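 note: signal is fluorescence rise after thallium addition divided by baseline fluorescence; plate controls were assay buffer only for no effect and full block by chlorpromazine control for full effect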
HEK293 Tl ctr – second check of KCNK9 modulator effects in non-induced HEK293 cells; FluxOR thallium flux; shares compounds with KCNK9 block; inhibition, % at 10 µM; actives 40% (n = 4,900);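 active = thallium signal drop beyond 5 SD of the untreated control mean, on both duplicate plates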;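 note: plate controls were buffer only IC0 wells for no effect and SID17386958 at its maximal inhibitory level for full effect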
Numbers without * were called inactive; i = inactive; · = no result given. Only some compounds are listed: those with a hit (about 3.8% of all), similar ones and a draw of the others.

SMILES	KCNK3 inh	KCNK9 block	Kir21 inh	KCNQ1 pot	KCNQ1 block	hERG rescue	KCNK9 inh conf	Kir2-1 spec	HEK293 Tl ctr
CCOC(=O)c1c(C)[nH]c(N=Nc2ccccc2C)c1C	i	-9.4*	1.1	i	i	-7	52%*	i	i
Cc1ccc(NC2CCCN(C(=O)c3cccs3)C2)cc1C (centres undefined)	i	i	-2.2	i	i	-11	i	i	i
COc1ccc(C(C(=O)NC(C)(C)C)N(C(=O)CCC(=O)Nc2cc(C)on2)c2ccc(C)c(C)c2)cc1 (centres undefined)	i	i	-1.3	i	i	-10	·	·	·
COc1ccccc1NC(=O)Nc1nnc(C(C)c2ccccc2)s1 (centres undefined)	i	-10*	-0.33	i	i	-11	56%*	i	24%*
CCNC(=S)N(CCc1c(C)[nH]c2ccc(Cl)cc12)Cc1ccco1	i	i	-3.3	i	i	-37	·	·	·
COc1cccc(CN(C)C(=O)c2cccc(S(=O)(=O)N3CCN(c4ccccc4)CC3)c2)c1OC	i	·	·	·	·	·	·	·	·
Cc1cc(C)cc(N(CC(=O)NC(C)(C)C)C(=O)CNC(=O)c2cccs2)c1	i	i	0.15	i	i	-5	·	·	·
CCOc1cc(N2CCOCC2)c(OCC)cc1NC(=O)C1CC(=O)N(c2ccc(C)cc2)C1 (centres undefined)	i	·	·	·	·	·	·	·	·
COc1ccc(Br)cc1[C@H]1[C@@H]2C=CCC[C@@]2(C)C(=O)N1Cc1ccccc1	i	-15*	0.04	i	i	-11	66%*	i	49%*
COc1ccc(CCC(=O)OCC(=O)Nc2c(C)n(C)n(-c3ccccc3)c2=O)cc1	i	·	·	·	·	·	·	·	·
CCCN(CCC)S(=O)(=O)c1ccc(C(=O)Nc2ccc(S(=O)(=O)Nc3nnc(CC)s3)cc2)cc1	i	i	0.06	i	i	-9	·	·	·
CC1(C(=O)OCC(=O)Nc2nnc(-c3ccccc3)o2)CC1(Cl)Cl (centres undefined)	i	i	-0.68	i	i	-15	·	·	·
Cc1ccc2c(c1)N(CCC(=O)NC1CCCCC1C)C(=O)CO2 (centres undefined)	i	i	0.31	i	i	-9	i	i	i
O=C(CN(Cc1ccco1)C(=O)c1ccc([N+](=O)[O-])cc1)Nc1ccccc1C(F)(F)F	i	·	·	·	·	·	·	·	·
CCOC(=O)COc1cc(-n2c(=S)[nH]c3cc(OC)c(OC)cc3c2=O)c(Cl)cc1Cl	i	-13*	0.52	16*	i	-6	54%*	i	i
CC(C)c1ccc(OC(=O)c2cccc(S(=O)(=O)N3CCN(C)CC3)c2)cc1	i	i	-0.65	i	i	-15	i	i	i
CCc1cc(C(=O)N2CCCC(C(=O)c3ccc(Cl)cc3)C2)no1 (centres undefined)	i	i	-4	i	i	-8	i	i	i
COc1ccc(-c2csc(NC(=O)c3ccc(C(C)(C)C)cc3)c2C(=O)O)cc1	i	i	-1.3	i	i	-14	i	i	i
Cc1cc(C)cc(NC(=O)c2cccn2-c2ncc(C(F)(F)F)cc2Cl)c1	i	i	0.04	i	i	-8	i	i	i
O=C(O)c1ccc(-c2nc(-c3ccc(Cl)cc3)cs2)cc1	i	i	1.1	i	i	-8	·	·	·
CCOc1ccccc1-n1c(SCC(=O)Nc2nccs2)nnc1-c1ccoc1C	i	-8.7*	0.53	i	i	-11	47%*	i	26%*
Cc1nn(-c2ccccc2)c2c1c(C)c(CCC(=O)N1CCOCC1)c(=O)n2C	i	i	-1.4	i	i	-17	i	i	i
CN(C)CCN(C(=O)c1ccc2ccccc2c1)c1nc2c(F)cccc2s1	i	i	1.7	i	i	-14	·	·	·
Cc1cccc(C)c1NS(=O)(=O)c1c(C(=O)N2CCCCC2)c(C)n(C)c1C	i	i	0.87	i	i	-3	·	·	·
CCNC(=O)CSC1=N/C(=C\c2ccc(O)c(OCC)c2)C(=O)N1c1ccc(OC(F)F)cc1	i	i	-0.2	i	i	-10	·	·	·
SMILES	KCNK3 inh	KCNK9 block	Kir21 inh	KCNQ1 pot	KCNQ1 block	hERG rescue	KCNK9 inh conf	Kir2-1 spec	HEK293 Tl ctr
Fc1ccccc1OCC1CCCN(Cc2nc(CC3CC3)no2)C1 (centres undefined)	i	i	0.06	i	i	-9	i	i	i
CS(=O)(=O)N1CCCC(C(=O)Nc2ccccc2)C1 (centres undefined)	i	i	1.6	i	i	-1	·	·	·
COc1ccc(Br)cc1C(=O)Nc1cccc(-c2nnc(-c3ccco3)o2)c1	i	-12*	0	i	i	-4	60%*	i	i
COc1ccccc1OCc1nc(C#N)c(N2CC(C)CC(C)C2)o1 (centres undefined)	i	i	-0.52	i	i	-6	i	i	i
CC(C)CCc1noc(CN2CCN(c3ccc(Cl)cn3)CC2)n1	i	i	0.57	i	i	-7	·	·	·
O=C(OC1C2CCC1C1CN(CCc3ccccc3)CC12)c1ccccc1 (centres undefined)	i	i	-7.4	i	i	-15	i	i	i
COc1ccc(CCNC(=O)c2cc(S(=O)(=O)N3CCOCC3)ccc2F)cc1	i	·	·	·	·	·	·	·	·
O=C(CS(=O)(=O)c1ccccc1)Nc1ccccc1Br	i	·	·	·	·	·	·	·	·
O=C(c1cccc(C(F)(F)F)c1)N1CCOC12CCN(c1ncc(C(F)(F)F)cc1Cl)CC2	i	i	-2.5	i	i	-10	i	i	i
CC(=O)CCc1ccc(OCC(=O)Nc2cccc(S(=O)(=O)N(C)c3ccccc3)c2)cc1	i	·	·	·	·	·	·	·	·
CCCCCCCC(=O)NNC(=O)c1c(O)c2ccccc2n(CCC)c1=O	i	i	-0.25	i	i	-7	i	i	i
Cn1c(=O)c2nc(-c3ccc(Cl)cc3Cl)oc2c2ccccc21	i	-10*	0.87	i	i	-4	28%*	i	32%*
O=[N+]([O-])c1c(C(Cl)Cl)nn(-c2ccc(Cl)cc2)c1N1CCCCC1	i	i	0.36	i	i	-6	i	i	i
NS(=O)(=O)c1ccc(N/N=C/c2ccccc2Br)cc1	i	i	-0.02	i	i	-21	·	·	·
